From ChEMBL document CHEMBL1153600, “Synthesis of novel trans-stilbene derivatives and evaluation of their potent antioxidant and neuroprotective effects” (Eur J Med Chem, 2009)
Activity calls are given as the source filed them. The calls are words filed in the database; no cut-off is given here.

Experiments:
BV-2 [1] = assay: Antiinflammatory activity against mouse BV2 microglia cells assessed as inhibition of LPS-induced NO production after 24 hrs; assay type: functional; details: BV-2, 24 h, read-out: ED50 (the source's name)
How it was run: (§1)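 BV-2 murine microglia kept in DMEM with 10% FBS and penicillin/streptomycin (37 °C, 5% CO2). Cells were plated at 1 × 10⁵ cells/mL and stimulated with LPS 100 ng/mL, alone or with compound at 1, 10 or 50 µM, for 24 h at 37 °C. Nitrite in the medium was read by Griess reagent at 540 nm. Mean ± SD of three observations.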

[2] = tested on: Radical scavenging activity; assay: Antioxidant activity assessed as DPPH radical scavenging activity at 50 uM; assay type: functional
How it was run: (§2)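 DPPH radical bleaching, tested at 10, 50, 100 and 200 µM (printed as mM) following a published method, with resveratrol as reference.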

BV-2 [3] = assay: Antiinflammatory activity against mouse BV2 microglia cells assessed as inhibition of LPS-induced NO production at 10 to 50 uM after 24 hrs; assay type: functional, cell-based; how it was run: as §1
[4] = Neuroprotective activity in ICR mouse cortical neuron cells assessed as prevention of excitotoxic neuronal death after 24 hrs by LDH assay; assay type: functional; details: Cortical neurone, read-out: ED50 (the source's name)
How it was run: (§3)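 Primary cortical cultures from ICR mouse embryos at gestational day 15, plated on poly-D-lysine/laminin at 4.8 × 10⁵ cells/well in MEM with 5% FCS and mouse serum. Compound at 1–50 µM was co-applied with glutamate 50 µM for 24 h at 37 °C. LDH released into the medium was followed by NADH consumption with pyruvate, read at 340 nm. Mean ± SD of three observations.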

[5] = tested on: Radical scavenging activity; assay: Antioxidant activity assessed as DPPH radical scavenging activity at 100 uM; assay type: functional; how it was run: as §2
[6] = tested on: Radical scavenging activity; assay: Antioxidant activity assessed as DPPH radical scavenging activity at 200 uM; assay type: functional; how it was run: as §2
[7] = tested on: Radical scavenging activity; assay: Antioxidant activity assessed as DPPH radical scavenging activity; assay type: functional; how it was run: as §2
Cortical neurone [8] = assay: Neuroprotective activity in ICR mouse cortical neuron cells assessed as prevention of glutamate-induced neurotoxicity at 10 to 50 uM after 24 hrs by LDH assay; assay type: functional; how it was run: as §3
[9] = tested on: Radical scavenging activity; assay: Antioxidant activity assessed as DPPH radical scavenging activity at 10 uM; assay type: functional; how it was run: as §2
BV-2 [10] = assay: Antiinflammatory activity against mouse BV2 microglia cells assessed as inhibition of LPS-induced NO production at 1 uM after 24 hrs; assay type: functional, cell-based; how it was run: as §1
Cortical neurone [11] = assay: Neuroprotective activity in ICR mouse cortical neuron cells assessed as prevention of glutamate-induced neurotoxicity at 1 uM after 24 hrs by LDH assay; assay type: functional; how it was run: as §3

SMILES	EC50 (BV-2 [1])	Activity [2]	Activity (BV-2 [3])	EC50 [4]	Activity [5]	Activity [6]	IC50 [7]	Activity (Cortical neurone [8])	Activity [9]	Activity (BV-2 [10])	Activity (Cortical neurone [11])
C=CCNC(=O)c1ccc(/C=C/c2ccc(O)c(O)c2)cc1	1.95 µM	29%	Active	29.6 µM	41.7%	74.1%	98.1 µM	Active	15%		
O=C/C=C/c1ccc(/C=C/c2ccc(O)c(O)c2)cc1	1.51 µM	21.2%		42.3 µM	28.8%	54.4%	> 200 µM	Active	13.2%	Active	Active
COC(=O)c1ccc(/C=C/c2ccc(O)c(O)c2)cc1		8.95%			16.5%	29.3%	> 200 µM		2.31%		
O=C(NCC1CCCO1)c1ccc(/C=C/c2ccc(O)c(O)c2)cc1 (configuration not stated)		18%			26.5%	31.7%	> 200 µM		16.7%		
O=C(c1ccccc1)N1CCN(C(=O)c2ccc(/C=C/c3ccc(O)c(O)c3)cc2)CC1		24.6%			36.7%	59.1%	185 µM		17.2%		
CCOC(=O)c1cccc(NC(=O)c2ccc(/C=C/c3ccc(O)c(O)c3)cc2)c1		29.3%			44.1%	62.8%	127 µM		21.3%		
O=C(c1ccc(/C=C/c2ccc(O)c(O)c2)cc1)N1CCC(Cc2ccccc2)CC1	1.12 µM	10.1%			17.4%	25.8%	> 200 µM	Active	4.75%	Active	
O=C(NCc1ccccc1F)c1ccc(/C=C/c2ccc(O)c(O)c2)cc1		42.2%			52.3%	88%	43.6 µM		29.8%		
O=C(c1ccc(/C=C/c2ccc(O)c(O)c2)cc1)N1CCOCC1		10.2%			19.1%	29.4%	> 200 µM		5.7%		
O=C(NCc1ccco1)c1ccc(/C=C/c2ccc(O)c(O)c2)cc1	0.82 µM	35.1%	Active	58.3 µM	48%	79.2%	69 µM	Active	21.9%		
CC1CCN(C(=O)c2ccc(/C=C/c3ccc(O)c(O)c3)cc2)CC1		21.3%			31.5%	48.6%	> 200 µM		15.1%		
Oc1ccc(/C=C/c2cc(O)cc(O)c2)cc1 [RESVERATROL]		8.44%			28.4%	33.8%	> 200 µM		9.45%		
O=C(NC1CCCCC1)c1ccc(/C=C/c2ccc(O)c(O)c2)cc1		22.5%			40.2%	68.7%	128 µM		17.2%		
C=CCN1CCN(C(=O)c2ccc(/C=C/c3ccc(O)c(O)c3)cc2)CC1		31.2%			40%	62.4%	141 µM		24.8%		
O=C(CNC(=O)c1ccccc1)OCc1ccc(/C=C/c2ccc(O)c(O)c2)cc1		28.1%			33.2%	46.9%	> 200 µM		21.2%		Active
O=C(Nc1ccccc1)c1ccc(/C=C/c2ccc(O)c(O)c2)cc1		17.6%			27.1%	59.8%	> 200 µM		10.2%		
O=C(NCCCN1CCCC1=O)c1ccc(/C=C/c2ccc(O)c(O)c2)cc1		22.2%			28.4%	44%	> 200 µM		12.9%		
CCCCCCCCCCNC(=O)c1ccc(/C=C/c2ccc(O)c(O)c2)cc1		42%			75.2%	79.1%	47.9 µM		18.5%		
COC(=O)/C=C/c1ccc(/C=C/c2ccc(O)c(O)c2)cc1		5.31%			5.73%	5.29%	> 200 µM		5.91%		
OC/C=C/c1ccc(/C=C/c2ccc(O)c(O)c2)cc1		8.64%			11.5%	17.3%	> 200 µM		6.82%		
